The text below walks through data of ChEMBL document CHEMBL1139414, “Conformationally constrained analogues of diacylglycerol. 29. Cells sort diacylglycerol-lactone chemical zip codes to produce diverse and selective biological activities” (J Med Chem, 2008).

SMILES strings stand for the structures. Calls of active or inactive are those of the source. No cut-off for these calls is given here.

Experiment [1] relates to MCF-10A. Nature of the experiment: Induction of human MCF10A cell motility at 10 uM after 20 hrs by photomicroscopy relative to diacylglycerol-lactone. The class given is functional, cell-based. In outline:
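MCF-10A cells seeded in a small circular area through a 10-hole manifold; at manifold removal, compound added to a final 10 μM (vehicle 1% v/v DMSO), 37 °C, 5% CO₂. Radial spread imaged over 20 h; radius in microns expressed as a ratio to the radius from the DAG-lactone positive control. Triplicate measurements.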

Experiment [2] relates to CHO. Kind of experiment: Translocation of GFP-tagged PKCbeta from cytosol to membrane compartment of CHO cells. The class given is functional, cell-based. In outline:
(§1)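 GFP-tagged PKC isoforms overexpressed in CHO cells; live-cell localization followed by confocal microscopy before and after ligand (300 nM). Representative of 2 (PKCβ, ε) or 3 (PKCα, δ) independent experiments.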

For experiment [3], the system named is CHO. Nature of the experiment: Translocation of GFP-tagged mouse PKCdelta from cytosol to membrane compartment of CHO cells by confocal microscopy. The following applies: Cricetulus griseus. The class given is functional, cell-based. In outline:
as §1

The test system of experiment [4] is CHO. Kind of experiment: Translocation of GFP-tagged PKCalpha from cytosol to membrane compartment of CHO cells by confocal microscopy.
Experiment [5] relates to CHO. Kind of experiment: Translocation of GFP-tagged PKCepsilon from cytosol to membrane compartment of CHO cells by confocal microscopy.
Experiment [6] deals with T1, Ras guanyl-releasing protein 3 (Homo sapiens, UniProt Q8IV61).
T1 sequence (Q8IV61 whole entry): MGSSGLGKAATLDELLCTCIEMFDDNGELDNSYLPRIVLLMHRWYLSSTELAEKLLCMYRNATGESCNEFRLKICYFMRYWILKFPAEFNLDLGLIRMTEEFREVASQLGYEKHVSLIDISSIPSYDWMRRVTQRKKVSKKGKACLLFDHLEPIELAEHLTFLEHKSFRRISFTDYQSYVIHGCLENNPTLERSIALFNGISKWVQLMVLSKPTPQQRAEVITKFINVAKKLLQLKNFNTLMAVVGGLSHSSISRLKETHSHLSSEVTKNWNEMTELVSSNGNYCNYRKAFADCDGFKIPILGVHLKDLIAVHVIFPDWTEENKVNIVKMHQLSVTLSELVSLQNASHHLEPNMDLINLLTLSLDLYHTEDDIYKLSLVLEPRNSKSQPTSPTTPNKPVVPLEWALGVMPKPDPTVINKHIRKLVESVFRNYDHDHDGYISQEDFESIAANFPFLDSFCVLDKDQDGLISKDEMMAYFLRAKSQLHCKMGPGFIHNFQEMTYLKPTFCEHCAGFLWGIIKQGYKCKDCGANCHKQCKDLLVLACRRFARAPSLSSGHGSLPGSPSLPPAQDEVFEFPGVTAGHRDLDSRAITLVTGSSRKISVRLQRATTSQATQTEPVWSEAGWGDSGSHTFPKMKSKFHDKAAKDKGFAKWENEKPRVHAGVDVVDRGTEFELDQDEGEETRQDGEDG
Nature of the experiment: Binding affinity to RasGRP3.

The target in experiment [7] is Protein kinase C alpha type (Mus musculus, UniProt P20444). Nature of the experiment: Displacement of [3H]PDBu form mouse PKCalpha by scintillation counting. The procedure, abridged:
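Partially purified mouse PKCα; competition with [³H]PDBU. ID50 obtained by fitting a sigmoidal competition curve and converted to Ki = ID50/(1+L/Kd). Pure compounds tested at 6–7 concentrations; crude library compounds at a single 1 μM concentration. Triplicates per concentration, at least three experiments; mean ± SEM.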

Experiment [8] deals with Transcription factor Jun (Mus musculus) (UniProt P05627). Kind of experiment: Activation of AP1 expressed in BALB/c mouse JB6 cells coexpressing luciferase reportet gene at 100 ng/mL after 18 hrs relative to 12-O-tetradecanoylphorbol-13-O-acetate. The format is cell-based. The procedure, abridged: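 JB6 P+ cells seeded at 10⁴, transfected with 4x AP-1 luciferase reporter (0.2 μg DNA) using a 3:1 lipid reagent ratio; on day 3 treated with DMSO, TPA (10 ng/mL) or DAG-lactone (100 ng/mL); luciferase read 18 h later. Values normalized to TPA-induced activity; average of 6 independent assays.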

The subject of experiment [9] is NK92. Nature of the experiment: Induction of IFN-gamma production in human NK92 cells at 1 ug/mL after 6 hrs by ELISA. The format is functional, cell-based. The procedure, abridged:
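NK92 cells (10⁶ cells/mL) in RPMI with 10% FCS, glutamine and Pen/Strep at 37 °C for 6 h with derivative (1 μg/mL) alone or with IL12 (100 u/10⁶ cells), in duplicate wells. IFN-γ in supernatants by ELISA.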
Background: ELISA stands for enzyme-linked immunosorbent assay.

Experiment [10] can be described thus: Selectivity ratio of Ki for mouse PKCalpha to Ki for RasGRP3.
For experiment [11], the system named is LNCaP. Kind of experiment: Induction of apoptosis in human LnCAP cells pretreated at 10 uM for 16 hrs followed by 20 Gy radiation assessed after 24 hrs post radiation by fluorescence microscopy. The format is functional, cell-based. The procedure, abridged: (§2)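 LNCaP cells in RPMI-1640 with 0.2% human albumin replacing FCS from 24 h before the experiment; pretreated 16 h with compound (10 or 20 μM), then 20 Gy irradiation. Fixed 24 h post radiation, stained with bis-benzimide and scored by fluorescence microscopy; cells with ≥3 apoptotic bodies counted apoptotic. Average of two experiments ± SD.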

Experiment [12] relates to LNCaP. Nature of the experiment: Antitumor activity against human LnCAP cells transplanted in Swiss nude mouse assessed as inhibition of tumor growth at 12 mg/kg, ip administered daily 16 hrs prior to 10 Gy radiation during first week followed by 2 injections at 48 hrs intervals during second week assessed after 8 weeks by radioimmunoassay. On the set-up: dose 12 mg/kg. The format is functional, organism-based. In outline: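 Male Swiss nude mice (8–10 weeks) implanted orthotopically in prostate with 3.0×10⁶ LNCaP cells; used when serum PSA was 5.0–15.0 ng/mL. Drug 12 mg/kg i.p. in DMSO, 16 h before each 1 Gy local pelvic fraction (daily, Mon–Fri, total 10 Gy) in week 1, then two injections 48 h apart in week 2. Serum PSA by radioimmunoassay through week 8; mean per group.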

The subject of experiment [13] is LNCaP. Nature of the experiment: Antitumor activity against human LnCAP cells transplanted in Swiss nude mouse assessed as reduction in ataxia telengiectasia mutated gene level at 12 mg/kg, ip administered as 2 injections at 24 hrs intervals assessed after 8 weeks by radioimmunoassay. The format is functional, organism-based. Also noted: dose 12 mg/kg. The conditions noted are these: in the assay text read “48 hrs after first injection” for “after 8 weeks”. In outline:
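Orthotopic LNCaP prostate tumors (~100 mm³) in Swiss nude mice; 12 mg/kg i.p., two injections 24 h apart, prostate resected 48 h after first injection. ATM measured in tumor extracts relative to vehicle control.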

The subject of experiment [14] is LNCaP. Kind of experiment: Induction of apoptosis in human LnCAP cells pretreated at 20 uM for 16 hrs followed by 20 Gy radiation assessed after 24 hrs post radiation by fluorescence microscopy. The class given is functional, cell-based. The procedure, abridged: as §2

Chain of Transcription factor Jun (Mus musculus) (P05627 whole entry): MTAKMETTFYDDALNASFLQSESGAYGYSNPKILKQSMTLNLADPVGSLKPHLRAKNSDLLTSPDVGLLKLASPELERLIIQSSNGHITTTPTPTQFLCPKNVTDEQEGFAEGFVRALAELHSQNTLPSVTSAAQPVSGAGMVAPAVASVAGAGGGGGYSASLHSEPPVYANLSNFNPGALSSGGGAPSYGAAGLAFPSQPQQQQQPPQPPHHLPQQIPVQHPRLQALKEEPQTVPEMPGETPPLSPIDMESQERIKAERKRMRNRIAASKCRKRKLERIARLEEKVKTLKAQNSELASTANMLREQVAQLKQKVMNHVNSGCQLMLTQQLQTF

For the molecule `CCCCC(CC)C(=O)OCC1(CO)C/C(=C\c2ccc(F)c(Br)c2)C(=O)O1` (racemic; form 2), the result in experiment [1], in [2], in experiment [3], in experiment [4] and in experiment [5] was Active.
As to `CN(C)c1ccc(C(=O)OCC2(CO)C/C(=C\c3cccc([N+](=O)[O-])c3)C(=O)O2)cc1` (racemic), the inhibition constant Ki was determined as 8 nM in experiment [6] and 72.4 nM in experiment [7].
In the case of `CN(C)c1cccc(C(=O)OCC2(CO)C/C(=C\c3ccccc3[N+](=O)[O-])C(=O)O2)c1` (racemic), the inhibition constant Ki was found to be 16.4 nM in experiment [6] and 116 nM in [7].
Turning to `CN(C)c1cccc(C(=O)OCC2(CO)C/C(=C\c3ccc([N+](=O)[O-])cc3)C(=O)O2)c1` (racemic), the Ki came to 2.3 nM in [6] and 31.8 nM in [7].
Consider `CN(C)c1ccc(C(=O)OCC2(CO)C/C(=C\c3ccccc3[N+](=O)[O-])C(=O)O2)cc1` (racemic), for which the Ki in [6] was 14.4 nM; in experiment [7], 54.5 nM.
In the case of `CCCCC(CC)C(=O)OCC1(CO)C/C(=C\c2ccc(Cl)c(F)c2)C(=O)O1` (racemic; form 2), the outcome in experiment [8] and in [9] was Active.
Regarding `CCCCC(CC)C(=O)OCC1(CO)C/C(=C\c2ccc(Cl)cc2)C(=O)O1` (racemic; form 2), the outcome in experiment [8] and in experiment [9] was Active.
Regarding `O=C1OC(CO)(COC(=O)c2ccc([N+](=O)[O-])cc2)C/C1=C\c1ccc([N+](=O)[O-])cc1` (racemic; form 2) [listing 1 of 2 here], the Ratio Ki in experiment [10] turned out to be 57.
As to `O=C1OC(CO)(COC(=O)c2ccc([N+](=O)[O-])cc2)C/C1=C\c1ccc([N+](=O)[O-])cc1` (racemic; form 2) [listing 2 of 2 here], the Ki was determined as 2.22 nM in experiment [6] and 127 nM in experiment [7].
In the case of `CCCC(CCC)C(=O)OCC1(CO)C/C(=C\c2ccc(C(F)(F)F)cc2)C(=O)O1` (racemic; form 1), the outcome in [11], in experiment [8], in experiment [12], in experiment [9], in experiment [13] and in experiment [14] was Active.
With `CCC(C(=O)OCC1(CO)C/C(=C\c2ccc(-c3ccc(C(F)(F)F)cc3)cc2)C(=O)O1)c1ccccc1` (racemic; form 2), the result in experiment [1] was Active.
As to `CN(C)c1ccc(C(=O)OCC2(CO)C/C(=C\c3ccc([N+](=O)[O-])cc3)C(=O)O2)cc1` (racemic; form 1), the Ki in experiment [6] was determined as 3.8 nM; in experiment [7], 127 nM.
Regarding `CN(C)c1ccccc1C(=O)OCC1(CO)C/C(=C\c2ccc([N+](=O)[O-])cc2)C(=O)O1` (racemic), the inhibition constant Ki in experiment [6] was 1.8 nM; in experiment [7], 38.5 nM.
The like results for `CN(C)c1ccccc1C(=O)OCC1(CO)C/C(=C\c2cccc([N+](=O)[O-])c2)C(=O)O1` (racemic) were, in that order, 3.9 nM and 44 nM.
As to `CN(C)c1ccccc1C(=O)OCC1(CO)C/C(=C\c2ccccc2[N+](=O)[O-])C(=O)O1` (racemic), the Ki in experiment [6] was 9.4 nM; in [7] it was 134 nM.
For `CCCC(CCC)C(=O)OCC1(CO)C/C(=C\c2ccc(F)cc2)C(=O)O1` (racemic; form 1), the result in [11], in [8] and in experiment [14] was Active.
Regarding `CCCCC(CC)C(=O)OCC1(CO)C/C(=C/c2ccc(Cl)c(F)c2)C(=O)O1` (racemic), the result in [8] and in [9] was Active. The same molecule yielded a Ki in [7] of 10.1 nM.
With `CN(C)c1ccc(/C=C2\CC(CO)(COC(=O)c3ccc(N(C)C)cc3)OC2=O)cc1` (racemic; form 1), the Ki in experiment [6] is 4.68 nM; in experiment [7], 102 nM.
With `CN(C)c1cccc(C(=O)OCC2(CO)C/C(=C\c3cccc([N+](=O)[O-])c3)C(=O)O2)c1` (racemic), the values for the Ki in experiment [6] and in experiment [7] were 5.3 nM and 63 nM, respectively.

What is called Ki is a dissociation constant, usually derived from enzyme kinetics or from competition with a known ligand. A high value points to weaker binding.
